Results from ChEMBL document CHEMBL2331304, “N1,N3-disubstituted uracils as nonnucleoside inhibitors of HIV-1 reverse transcriptase” (Bioorg Med Chem, 2013).
Active and inactive are the calls of the source. The rule behind the calls is not given here.

Tests used:
[1] = tested on: Mammalian orthoreovirus 1; experiment: Antiviral activity against Reovirus 1; type: functional, organism-based
[2] = tested on: Human alphaherpesvirus 3; experiment: Antiviral activity against Varicella zoster virus; type: functional, organism-based
Method in brief: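 VZV strain Oka and the TK− strain 07-1 were inoculated at 20 PFU onto confluent cell monolayers in the presence of varying compound concentrations. Plaque formation was recorded once complete in untreated infected controls.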

[3] = tested on: Human alphaherpesvirus 1; experiment: Antiviral activity against Human herpesvirus 1; type: functional, organism-based
Method in brief: (§1)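 Confluent HEL, Vero, HeLa or MDCK monolayers (cell type per virus not specified) were inoculated with 100 CCID50 of virus, with a range of compound concentrations. Strains were HSV-1 KOS and TK− ACV-resistant KOS, HSV-2 Lyons and G, and HCMV AD-169 and Davis. Cytopathicity or plaques were scored once complete in untreated infected controls.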

[4] = tested on: Sindbis virus; experiment: Antiviral activity against Sindbis virus; type: functional, organism-based
[5] = biological target: Human immunodeficiency virus type 1 reverse transcriptase (Human immunodeficiency virus 1, UniProt Q72547, L100I); experiment: Inhibition of HIV1 reverse transcriptase p66/p51 L100I mutant after 30 mins by liquid scintillation counting
[6] = tested on: Punta Toro virus; experiment: Antiviral activity against Punta Toro virus; type: functional, organism-based
[7] = tested on: Vaccinia virus; experiment: Antiviral activity against Vaccinia virus; type: functional, organism-based; conditions: Orthopoxvirus vaccinia
[8] = tested on: Influenza B virus; experiment: Antiviral activity against influenza B virus; type: functional, organism-based
[9] = tested on: Human alphaherpesvirus 2; experiment: Antiviral activity against Human herpesvirus 2; type: functional, organism-based; method in brief: as §1
[10] = tested on: Influenza A virus; experiment: Antiviral activity against Influenza A virus H3N2; type: functional, organism-based
[11] = tested on: Feline coronavirus; experiment: Antiviral activity against Feline coronavirus; type: functional, organism-based
[12] = biological target: Human immunodeficiency virus type 1 reverse transcriptase (Human immunodeficiency virus 1, UniProt Q72547, V106A); experiment: Inhibition of HIV1 reverse transcriptase p66/p51 V106A mutant after 30 mins by liquid scintillation counting
[13] = biological target: Human immunodeficiency virus type 1 reverse transcriptase (Human immunodeficiency virus 1, UniProt Q72547); experiment: Non-competitive inhibition of wild type HIV1 reverse transcriptase p66/p51 after 30 mins by liquid scintillation counting
[14] = biological target: Human immunodeficiency virus type 1 reverse transcriptase (Human immunodeficiency virus 1, UniProt Q72547, K103N/Y181C); experiment: Inhibition of HIV1 reverse transcriptase p66/p51 K103N/Y181C mutant after 30 mins by liquid scintillation counting
[15] = tested on: Human respirovirus 3; experiment: Antiviral activity against Parainfluenza virus 3; type: functional, organism-based
[16] = tested on: Influenza A virus; experiment: Antiviral activity against Influenza A virus H1N1; type: functional, organism-based
[17] = tested on: MT4; experiment: Cytotoxicity against human MT4 cells after 4 days by MTT assay; type: cell-based; conditions: mt4, 96 h
[18] = tested on: Respiratory syncytial virus; experiment: Antiviral activity against Respiratory syncytial virus; type: functional, organism-based
[19] = tested on: Vesicular stomatitis virus; experiment: Antiviral activity against Vesicular stomatitis virus; type: functional, organism-based
[20] = biological target: Human immunodeficiency virus type 1 reverse transcriptase (Human immunodeficiency virus 1, UniProt Q72547, K103N); experiment: Inhibition of HIV1 reverse transcriptase p66/p51 K103N mutant after 30 mins by liquid scintillation counting
[21] = tested on: Human immunodeficiency virus 1; experiment: Antiviral activity against HIV1 3B infected in human MT4 cells assessed as inhibition of virus-induced cytopathic effect after 4 days by MTT assay; type: functional, organism-based; conditions: Human immunodeficiency virus 1, 3B, MT4, 96 h
Method in brief: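 HIV-1 in MT-4 cells at 1 × 10^5 cells/ml, infected at MOI 0.02 (virus stock titrated as CCID50), then plated immediately onto varying compound concentrations. After 4 days at 37 °C, viable cells counted by MTT.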

[22] = tested on: Coxsackievirus B4; experiment: Antiviral activity against Coxsackievirus B4; type: functional, organism-based
[23] = Inhibition of HIV1 reverse transcriptase p66/p51 G190A mutant after 30 mins by liquid scintillation counting; design: species or system Human immunodeficiency virus 1
[24] = Selectivity index, ratio of CC50 for human MT4 cells to EC50 for HIV1 3B infected in human MT4 cells; type: toxicity, cell-based; conditions: MT4 cells (uninfected for CC50; HIV-1 3B infected for EC50)
[25] = biological target: Human immunodeficiency virus type 1 reverse transcriptase (Human immunodeficiency virus 1, UniProt Q72547, Y181C); experiment: Inhibition of HIV1 reverse transcriptase p66/p51 Y181C mutant after 30 mins by liquid scintillation counting
[26] = tested on: Human betaherpesvirus 5; experiment: Antiviral activity against HCMV AD169; type: functional, organism-based; conditions: Human betaherpesvirus 5, AD169; method in brief: as §1
[27] = tested on: Human betaherpesvirus 5; experiment: Antiviral activity against HCMV Davis; type: functional, organism-based; conditions: Human betaherpesvirus 5, Davis; method in brief: as §1

Row | SMILES | Activity [1] | Activity [2] | Activity [3] | Activity [4] | Ki [5] [µM] | Activity [6] | Activity [7] | Activity [8] | Activity [9] | Activity [10] | Activity [11] | Ki [12] [µM] | Ki [13] [µM] | Ki [14] [µM] | Activity [15] | Activity [16] | CC50 [17] [µM] | Activity [18] | Activity [19] | Ki [20] [µM] | further results
1 | Cc1cc(C)cc(Cn2c(=O)ccn(C/C=C/c3ccccc3)c2=O)c1 | inactive | inactive | inactive | inactive | 0.76 | inactive | inactive | inactive | inactive | inactive | inactive | 2.9 | 0.55 | > 100 | inactive | inactive | 257 | inactive | inactive | 12 | EC50 [21]: 1.27 µM; Activity [22]: inactive; Ki [23]: 0.4 µM; selectivity ratio [24]: 202; Ki [25]: 75 µM
2 | Cc1cc(Br)cc(Cn2c(=O)ccn(C/C=C/c3ccccc3)c2=O)c1 | inactive | inactive | inactive | inactive | 0.24 | inactive | inactive | inactive | inactive | inactive | inactive | 2.3 | 0.31 | 85 | inactive | inactive | 100 | inactive | inactive | 6.9 | IC50 [26]: 16 µM; EC50 [21]: 1.36 µM; Activity [22]: inactive; Ki [23]: 0.18 µM; selectivity ratio [24]: 73; IC50 [27]: ≥ 20 µM; Ki [25]: 20 µM
3 | Cc1ccc(OCCn2ccc(=O)n(Cc3cc(C)cc(C)c3)c2=O)cc1 | inactive | inactive | inactive | inactive | 0.13 | inactive | inactive | inactive | inactive | inactive | inactive | 7.5 | 0.26 | > 26 | inactive | inactive | > 343 | inactive | inactive | > 26 | EC50 [21]: 0.27 µM; Activity [22]: inactive; Ki [23]: 0.36 µM; selectivity ratio [24]: > 1270; Ki [25]: 169 µM
4 | O=c1ccn(C/C=C/c2ccccc2)c(=O)n1Cc1cc(Cl)cc(Cl)c1 | inactive | inactive | inactive | inactive | 0.92 | inactive | inactive | inactive | inactive | inactive | inactive | 11 | 0.67 | > 100 | inactive | inactive | 49 | inactive | inactive | 15.5 | IC50 [26]: 9.4 µM; EC50 [21]: 1.99 µM; Activity [22]: inactive; Ki [23]: 0.55 µM; selectivity ratio [24]: 24; IC50 [27]: 12 µM; Ki [25]: 43 µM
